{
  "source": "ChEMBL document CHEMBL4828740",
  "about": "“Discovery of Quinoxaline-Based P1-P3 Macrocyclic NS3/4A Protease Inhibitors with Potent Activity against Drug-Resistant Hepatitis C Virus Variants” (J Med Chem, 2021)",
  "data": [
    {"tested_on": "Hepatitis C virus", "assay": "Antiviral activity against HCV genotype 1b infected in human Huh7 cells incubated for 96 hrs by luciferase assay", "assay_type": "functional, organism-based, Hepacivirus hominis", "settings": "Huh-7, 96 h", "summary_of_the_method": "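Con1 (GT-1b) luciferase reporter replicon carrying the H77 (GT-1a) NS3 protease region, either WT or with A156T or D168A introduced by megaprimer mutagenesis. Cured Huh7 cells grown in DMEM with 10% heat-inactivated FBS and 0.1 mM non-essential amino acids. Cells electroporated with replicon RNA and kept with serially diluted inhibitor.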", "units": {"EC50": "nM"}, "values": [
      {"smiles": "CC(C)(C)[C@@H]1NC(=O)O[C@@H]2CCC[C@H]2OC/C=C/C(F)(F)c2nc3ccccc3nc2O[C@@H]2C[C@@H](C(=O)N[C@]3(C(=O)NS(=O)(=O)C4(C)CC4)C[C@H]3C(F)F)N(C2)C1=O", "EC50": 0.2},
      {"smiles": "COc1ccc2nc(O[C@@H]3C[C@H]4C(=O)N[C@]5(C(=O)NS(=O)(=O)C6(C)CC6)C[C@H]5/C=C/CCCCC[C@H](NC(=O)O[C@@H](C)C(F)(F)F)C(=O)N4C3)c(C(F)(F)F)nc2c1", "EC50": 5.6},
      {"smiles": "COc1ccc2nc(O[C@@H]3C[C@H]4C(=O)N[C@]5(C(=O)NS(=O)(=O)C6(C)CC6)C[C@H]5/C=C/CCCCC[C@H](NC(=O)OC5CCCC5)C(=O)N4C3)c(C(F)(F)F)nc2c1", "EC50": 3.2},
      {"smiles": "COc1ccc2nc(O[C@@H]3C[C@H]4C(=O)N[C@]5(C(=O)NS(=O)(=O)C6(C)CC6)C[C@H]5/C=C/CCCCC[C@H](NC(=O)OC5(C(F)(F)F)CCC5)C(=O)N4C3)c(C(F)(F)F)nc2c1", "EC50": 1.4},
      {"smiles": "COc1ccc2nc(O[C@@H]3C[C@H]4C(=O)N[C@]5(C(=O)NS(=O)(=O)C6(C)CC6)C[C@H]5/C=C/CCCCC[C@H](NC(=O)OC5CCC5)C(=O)N4C3)c(C(F)(F)F)nc2c1", "EC50": 1.8}
    ]},
    {"biological_target": "T1, Hepatitis C virus serine protease, NS3/NS4A (Hepatitis C virus, UniProt A3EZI9+D2K2A8)", "assay": "Inhibition of HCV GT-1a NS3/4a protease using Ac-DE-D(Edans)-EE-Abu-c-[COO]-AS-K(Dabcy1)-NH2 preincubated for 1 hr followed by substrate addition", "assay_type": "protein complex, Hepatitis C virus subtype 1a", "settings": "not given", "units": {"Ki": "nM"}, "values": [
      {"smiles": "COc1ccc2nc(O[C@@H]3C[C@H]4C(=O)N[C@]5(C(=O)NS(=O)(=O)C6(C)CC6)C[C@H]5/C=C/CCCCC[C@H](NC(=O)O[C@@H](C)C(F)(F)F)C(=O)N4C3)c(C(F)(F)F)nc2c1", "Ki": 7.7},
      {"smiles": "COc1ccc2nc(O[C@@H]3C[C@H]4C(=O)N[C@]5(C(=O)NS(=O)(=O)C6(C)CC6)C[C@H]5/C=C/CCCCC[C@H](NC(=O)OC5CCCC5)C(=O)N4C3)c(C(F)(F)F)nc2c1", "Ki": 8.1},
      {"smiles": "COc1ccc2nc(O[C@@H]3C[C@H]4C(=O)N[C@]5(C(=O)NS(=O)(=O)C6(C)CC6)C[C@H]5/C=C/CCCCC[C@H](NC(=O)OC5(C(F)(F)F)CCC5)C(=O)N4C3)c(C(F)(F)F)nc2c1", "Ki": 2},
      {"smiles": "COc1ccc2nc(O[C@@H]3C[C@H]4C(=O)N[C@]5(C(=O)NS(=O)(=O)C6(C)CC6)C[C@H]5/C=C/CCCCC[C@H](NC(=O)OC5CCC5)C(=O)N4C3)c(C(F)(F)F)nc2c1", "Ki": 8.5}
    ]},
    {"tested_on": "Hepatitis C virus", "assay": "Antiviral activity against HCV genotype 1b harboring A156T mutant infected in human Huh7 cells incubated for 96 hrs by luciferase assay", "assay_type": "functional, organism-based, Hepacivirus hominis", "settings": "subtype 1b, Huh-7, 96 h", "summary_of_the_method": "(§1)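 Con1 (GT-1b) luciferase reporter replicon carrying the H77 (GT-1a) NS3 protease region, with the mutation introduced by megaprimer site-directed mutagenesis. Cured Huh7 cells were grown in DMEM with 10% heat-inactivated FBS and 0.1 mM non-essential amino acids, electroporated with replicon RNA transcripts, and kept with serially diluted inhibitor. EC50 was taken directly from the inhibition curves.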", "units": {"EC50": "nM"}, "values": [
      {"smiles": "COc1ccc2nc(O[C@@H]3C[C@H]4C(=O)N[C@]5(C(=O)NS(=O)(=O)C6(C)CC6)C[C@H]5/C=C/CCCCC[C@H](NC(=O)O[C@@H](C)C(F)(F)F)C(=O)N4C3)c(C(F)(F)F)nc2c1", "EC50": 75},
      {"smiles": "COc1ccc2nc(O[C@@H]3C[C@H]4C(=O)N[C@]5(C(=O)NS(=O)(=O)C6(C)CC6)C[C@H]5/C=C/CCCCC[C@H](NC(=O)OC5CCCC5)C(=O)N4C3)c(C(F)(F)F)nc2c1", "EC50": 45},
      {"smiles": "COc1ccc2nc(O[C@@H]3C[C@H]4C(=O)N[C@]5(C(=O)NS(=O)(=O)C6(C)CC6)C[C@H]5/C=C/CCCCC[C@H](NC(=O)OC5(C(F)(F)F)CCC5)C(=O)N4C3)c(C(F)(F)F)nc2c1", "EC50": 5.1},
      {"smiles": "COc1ccc2nc(O[C@@H]3C[C@H]4C(=O)N[C@]5(C(=O)NS(=O)(=O)C6(C)CC6)C[C@H]5/C=C/CCCCC[C@H](NC(=O)OC5CCC5)C(=O)N4C3)c(C(F)(F)F)nc2c1", "EC50": 9.6}
    ]},
    {"tested_on": "Hepatitis C virus", "assay": "Antiviral activity against HCV genotype 3a infected in human Huh7.5 cells incubated for 72 hrs by luciferase assay", "assay_type": "functional, organism-based, Hepacivirus hominis", "settings": "subtype 3a, Huh7.5, 72 h", "summary_of_the_method": "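Huh7.5 cells stably harboring the GT-3a replicon S52/SG-Feo SHI, seeded at 8,000 cells/well. Cells lysed in 1X Passive Lysis Buffer and luciferase activity measured. EC50 taken from drug inhibition curves.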", "units": {"EC50": "nM"}, "values": [
      {"smiles": "CC(C)(C)[C@@H]1NC(=O)O[C@@H]2CCC[C@H]2OC/C=C/C(F)(F)c2nc3ccccc3nc2O[C@@H]2C[C@@H](C(=O)N[C@]3(C(=O)NS(=O)(=O)C4(C)CC4)C[C@H]3C(F)F)N(C2)C1=O", "EC50": 30},
      {"smiles": "COc1ccc2nc(O[C@@H]3C[C@H]4C(=O)N[C@]5(C(=O)NS(=O)(=O)C6(C)CC6)C[C@H]5/C=C/CCCCC[C@H](NC(=O)OC5(C(F)(F)F)CCC5)C(=O)N4C3)c(C(F)(F)F)nc2c1", "EC50": 900}
    ]},
    {"biological_target": "T1, Hepatitis C virus serine protease, NS3/NS4A", "assay": "Inhibition of HCV GT-3a NS3/4a protease using Ac-DE-D(Edans)-EE-Abu-c-[COO]-AS-K(Dabcy1)-NH2 preincubated for 1 hr followed by substrate addition", "assay_type": "protein-complex assay, Hepatitis C virus subtype 3a", "settings": "not given", "units": {"Ki": "nM"}, "values": [
      {"smiles": "COc1ccc2nc(O[C@@H]3C[C@H]4C(=O)N[C@]5(C(=O)NS(=O)(=O)C6(C)CC6)C[C@H]5/C=C/CCCCC[C@H](NC(=O)O[C@@H](C)C(F)(F)F)C(=O)N4C3)c(C(F)(F)F)nc2c1", "Ki": 580},
      {"smiles": "COc1ccc2nc(O[C@@H]3C[C@H]4C(=O)N[C@]5(C(=O)NS(=O)(=O)C6(C)CC6)C[C@H]5/C=C/CCCCC[C@H](NC(=O)OC5CCCC5)C(=O)N4C3)c(C(F)(F)F)nc2c1", "Ki": 433},
      {"smiles": "COc1ccc2nc(O[C@@H]3C[C@H]4C(=O)N[C@]5(C(=O)NS(=O)(=O)C6(C)CC6)C[C@H]5/C=C/CCCCC[C@H](NC(=O)OC5(C(F)(F)F)CCC5)C(=O)N4C3)c(C(F)(F)F)nc2c1", "Ki": 133},
      {"smiles": "COc1ccc2nc(O[C@@H]3C[C@H]4C(=O)N[C@]5(C(=O)NS(=O)(=O)C6(C)CC6)C[C@H]5/C=C/CCCCC[C@H](NC(=O)OC5CCC5)C(=O)N4C3)c(C(F)(F)F)nc2c1", "Ki": 870}
    ]},
    {"tested_on": "Hepatitis C virus", "assay": "Antiviral activity against HCV genotype 1b harboring D168A mutant infected in human Huh7 cells incubated for 96 hrs by luciferase assay", "assay_type": "functional, organism-based, Hepacivirus hominis", "settings": "subtype 1b, Huh-7, 96 h", "summary_of_the_method": "as §1", "units": {"EC50": "nM"}, "values": [
      {"smiles": "CC(C)(C)[C@@H]1NC(=O)O[C@@H]2CCC[C@H]2OC/C=C/C(F)(F)c2nc3ccccc3nc2O[C@@H]2C[C@@H](C(=O)N[C@]3(C(=O)NS(=O)(=O)C4(C)CC4)C[C@H]3C(F)F)N(C2)C1=O", "EC50": 0.2},
      {"smiles": "COc1ccc2nc(O[C@@H]3C[C@H]4C(=O)N[C@]5(C(=O)NS(=O)(=O)C6(C)CC6)C[C@H]5/C=C/CCCCC[C@H](NC(=O)O[C@@H](C)C(F)(F)F)C(=O)N4C3)c(C(F)(F)F)nc2c1", "EC50": 18},
      {"smiles": "COc1ccc2nc(O[C@@H]3C[C@H]4C(=O)N[C@]5(C(=O)NS(=O)(=O)C6(C)CC6)C[C@H]5/C=C/CCCCC[C@H](NC(=O)OC5CCCC5)C(=O)N4C3)c(C(F)(F)F)nc2c1", "EC50": 6.2},
      {"smiles": "COc1ccc2nc(O[C@@H]3C[C@H]4C(=O)N[C@]5(C(=O)NS(=O)(=O)C6(C)CC6)C[C@H]5/C=C/CCCCC[C@H](NC(=O)OC5(C(F)(F)F)CCC5)C(=O)N4C3)c(C(F)(F)F)nc2c1", "EC50": 7.8},
      {"smiles": "COc1ccc2nc(O[C@@H]3C[C@H]4C(=O)N[C@]5(C(=O)NS(=O)(=O)C6(C)CC6)C[C@H]5/C=C/CCCCC[C@H](NC(=O)OC5CCC5)C(=O)N4C3)c(C(F)(F)F)nc2c1", "EC50": 50}
    ]}
  ]
}
